Results published in ChEMBL document CHEMBL1126013, “Synthesis and evaluation of some water-soluble prodrugs and derivatives of taxol with antitumor activity” (J Med Chem, 1992).

Legend:
Mus musculus [1] = experiment: Number of survivors after 11 days at a dose of 10.5 mg/Kg tested in 6 mice; format: functional
Summary of the method: (§1)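 MX-1 human mammary carcinoma xenograft implanted under the renal capsule of mice. The study was run at the National Cancer Institute following the procedures of NIH Publication No. 84-2635. Average tumor weight was recorded at the start and end of treatment, and survivors were counted after 11 days. Dosed groups were compared with an untreated control group.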

Mus musculus [2] = experiment: Number of survivors after 11 days at a dose of 5.25 mg/Kg tested in 6 mice; format: functional; summary of the method: as §1
Mus musculus [3] = experiment: Antitumor activity of taxoland the derivative against mammary carcinoma xenograft in mice; format: functional
Summary of the method: (§2)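 MX-1 human mammary carcinoma xenograft implanted under the renal capsule in mice. Study run at the National Cancer Institute following NIH Publication No. 84-2635. Tumor weights recorded at the start and at the end. Survivors counted after 11 days. %T/C = (Δ tumor weight treated/Δ tumor weight control) × 100 where the tumor grows, and (Δ tumor weight treated/initial control tumor weight) × 100 where it regresses.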

Bos taurus = species on record: Bos taurus; experiment: Relative effect on microtubular assembly (Tubulin polymerized by derivative/tubulin polymerized by taxol); format: functional
Summary of the method: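 Bovine brain tubulin, purified from microtubule-associated proteins by phosphocellulose chromatography, used at 10 μM. Turbidity followed at 350 nm. Polymer pelleted at 200000g, 37 °C, 4 min, depolymerized on ice, and protein measured by Bradford.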

B16 [4] = experiment: Concentration required to inhibit the proliferation of B16 melanoma cells was determined; format: functional, cell-based; conditions: Mus musculus
Mus musculus [5] = experiment: Tumor growth or regression measured as Percent treated by control at a dose of 42 mg/Kg to mice with MX-1 xenograft; format: functional
Summary of the method: (§3)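 Subrenal capsule MX-1 mammary xenograft in mice, run at the National Cancer Institute per NIH Publication No. 84-2635. %T/C = (Δ tumor weight treated / Δ tumor weight control) × 100 where tumors grew. Where tumors regressed, %T/C = (Δ tumor weight treated / initial control tumor weight) × 100.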

Mus musculus [6] = experiment: Initial average tumor weight was measured in mice induced with human mammary carcinoma at a dose of 5.25 mg/Kg; format: functional; summary of the method: as §1
[7] = Solubility in water; format: physicochemical; conditions: read-out: S
Mus musculus [8] = experiment: Final average tumor weight was measured in mice induced with human mammary carcinoma at a dose of 42 mg/Kg; format: functional; summary of the method: as §1
Mus musculus [9] = experiment: Final average tumor weight was measured in mice induced with human mammary carcinoma at a dose of 10.5 mg/Kg; format: functional; summary of the method: as §1
Mus musculus [10] = experiment: Number of survivors after 11 days at a dose of 42 mg/Kg tested in 5 mice; format: functional; summary of the method: as §1
B16 [11] = experiment: Relative effect on B16 melanoma cell proliferation was determined [IC50 (taxol)/IC50 (derivative)]; format: functional, Mus musculus
Mus musculus [12] = experiment: Final average tumor weight was measured in mice induced with human mammary carcinoma at a dose of 5.25 mg/Kg; format: functional; summary of the method: as §1
B16 [13] = experiment: Percentage change in cell number of B16 melanoma cells treated with 10e-5 M dose; format: functional, Mus musculus
Summary of the method: (§4)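 B16 melanoma cells exposed to 10⁻⁵ or 10⁻⁶ M compound for 8 h, then rinsed three times with fresh medium. Cells then grown in drug-free medium for 48 h and counted. Result given as percent change relative to the cell number at time zero. Controls are the average of three experiments.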

Mus musculus [14] = experiment: Tumor growth or regression measured as Percent treated by control at a dose of 5.25 mg/Kg to mice with MX-1 xenograft; format: functional; summary of the method: as §3
B16 [15] = experiment: Percentage change in cell number of B16 melanoma cells treated with 10e-6 M dose; format: functional, Mus musculus; summary of the method: as §4
Mus musculus [16] = experiment: Initial average tumor weight was measured in mice induced with human mammary carcinoma at a dose of 42 mg/Kg; format: functional; summary of the method: as §1
Mus musculus [17] = experiment: Tumor growth or regression measured as Percent treated by control at a dose of 10.5 mg/Kg to mice with MX-1 xenograft; format: functional; summary of the method: as §3
Mus musculus [18] = experiment: Initial average tumor weight was measured in mice induced with human mammary carcinoma at a dose of 10.5 mg/Kg; format: functional; summary of the method: as §1
Mus musculus [19] = experiment: Tumor growth or regression measured as Percent treated by control at a dose of 6.67 mg/Kg to mice with MX-1 xenograft; CR refers to complete remission or when the tumor is no longer detectable; format: functional, organism-based
Summary of the method: (§5)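 Subrenal capsule human mammary carcinoma (MX-1) xenograft in mice, run at the National Cancer Institute by NIH Publication No. 84-2635 procedures. Initial and final average tumor weights recorded, with survivors counted after 11 days. %T/C is (Δ tumor weight treated/Δ tumor weight controls)×100 for growing tumors. For regressing tumors it is (Δ tumor weight treated/initial control tumor weight)×100.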

Mus musculus [20] = experiment: Tumor growth or regression measured as Percent treated by control at a dose of 10 mg/Kg to mice with MX-1 xenograft; format: functional; summary of the method: as §2
Mus musculus [21] = experiment: Initial average tumor weight was measured in mice induced with human mammary carcinoma at a dose of 10 mg/Kg; format: functional; summary of the method: as §2
Mus musculus [22] = experiment: Final average tumor weight was measured in mice induced with human mammary carcinoma at a dose of 15 mg/Kg; format: functional; summary of the method: as §2
Mus musculus [23] = experiment: Initial average tumor weight was measured in mice induced with human mammary carcinoma at a dose of 4.45 mg/Kg; format: functional; summary of the method: as §2
Mus musculus [24] = experiment: Final average tumor weight was measured in mice induced with human mammary carcinoma at a dose of 6.67 mg/Kg; format: functional; summary of the method: as §2
Mus musculus [25] = experiment: Number of survivors after 11 days at a dose of 15 mg/Kg tested in 6 mice; format: functional; summary of the method: as §1
Mus musculus [26] = experiment: Initial average tumor weight was measured in mice induced with human mammary carcinoma at a dose of 15 mg/Kg; format: functional; summary of the method: as §2
Mus musculus [27] = experiment: Final average tumor weight was measured in mice induced with human mammary carcinoma at a dose of 4.45 mg/Kg; format: functional; summary of the method: as §2
Mus musculus [28] = experiment: Number of survivors after 11 days at a dose of 6.67 mg/Kg tested in 5 mice; format: functional; summary of the method: as §1
Mus musculus [29] = experiment: Initial average tumor weight was measured in mice induced with human mammary carcinoma at a dose of 22.4 mg/Kg; format: functional; summary of the method: as §2
Mus musculus [30] = experiment: Number of survivors after 11 days at a dose of 10 mg/Kg tested in 6 mice; format: functional; summary of the method: as §1
Mus musculus [31] = experiment: Tumor growth or regression measured as Percent treated by control at a dose of 4.45 mg/Kg to mice with MX-1 xenograft; CR refers to complete remission or when the tumor is no longer detectable; format: functional, organism-based; summary of the method: as §5
Mus musculus [32] = experiment: Tumor growth or regression measured as Percent treated by control at a dose of 15 mg/Kg to mice with MX-1 xenograft; CR refers to complete remission or when the tumor is no longer detectable; format: functional, organism-based; summary of the method: as §2
Mus musculus [33] = experiment: Final average tumor weight was measured in mice induced with human mammary carcinoma at a dose of 22.4 mg/Kg; format: functional; summary of the method: as §2
Mus musculus [34] = experiment: Tumor growth or regression measured as Percent treated by control at a dose of 22.4 mg/Kg to mice with MX-1 xenograft; Tox refers to toxicity or when < 65% of the animals survive the test; format: functional, organism-based; summary of the method: as §2
Mus musculus [35] = experiment: Initial average tumor weight was measured in mice induced with human mammary carcinoma at a dose of 6.67 mg/Kg; format: functional; summary of the method: as §2
Mus musculus [36] = experiment: Number of survivors after 11 days at a dose of 22.4 mg/Kg tested in 6 mice; format: functional; summary of the method: as §1
Mus musculus [37] = experiment: Final average tumor weight was measured in mice induced with human mammary carcinoma at a dose of 10 mg/Kg; format: functional; summary of the method: as §2
Mus musculus [38] = experiment: Number of survivors after 11 days at a dose of 4.45 mg/Kg tested in 5 mice; format: functional; summary of the method: as §1

## CC(=O)O[C@H]1C(=O)[C@]2(C)[C@@H](OC(=O)CN(C)C)C[C@H]3OC[C@@]3(OC(C)=O)[C@H]2[C@H](OC(=O)c2ccccc2)[C@]2(O)C[C@H](OC(=O)[C@H](OC(=O)CN(C)C)[C@@H](NC(=O)c3ccccc3)c3ccccc3)C(C)=C1C2(C)C.CS(=O)(=O)O.CS(=O)(=O)O
Mus musculus [1]
  No. of survivors: 5
Mus musculus [2]
  No. of survivors: 6
Mus musculus [3]
  Relative antitumor activity: 4
Bos taurus
  Relative effect: 0.42
B16 [4]
  IC50: 0.042 µM
Mus musculus [5]
  T/C: 144%
Mus musculus [6]
  Initial average tumor weight: 0.71 mg
[7]
  solubility: > 8.11 mM
Mus musculus [8]
  Final average tumor weight: 4.35 mg
Mus musculus [9]
  Final average tumor weight: 5.55 mg
Mus musculus [10]
  No. of survivors: 4
B16 [11]
  Relative effect: 0.45
Mus musculus [12]
  Final average tumor weight: 2.51 mg
B16 [13]
  Change in cell number: -72%
Mus musculus [14]
  T/C: 70%
B16 [15]
  Change in cell number: 137%
Mus musculus [16]
  Initial average tumor weight: 0.66 mg
Mus musculus [17]
  T/C: 193%
Mus musculus [18]
  Initial average tumor weight: 0.59 mg

## CC(=O)O[C@H]1C(=O)[C@@]2(C)[C@H]([C@H](OC(=O)c3ccccc3)[C@]3(O)C[C@H](OC(=O)[C@H](O)[C@@H](NC(=O)c4ccccc4)c4ccccc4)C(C)=C1C3(C)C)[C@]1(OC(C)=O)CO[C@@H]1C[C@@H]2O [PACLITAXEL]
Mus musculus [19]
  T/C: Complete remission
Mus musculus [20]
  T/C: -84%
Mus musculus [21]
  Initial average tumor weight: 0.58 mg
Mus musculus [3]
  Relative antitumor activity: 1
Bos taurus
  Relative effect: 1
B16 [4]
  IC50: 0.019 µM
Mus musculus [22]
  Final average tumor weight: 0 mg
Mus musculus [23]
  Initial average tumor weight: 0.79 mg
Mus musculus [24]
  Final average tumor weight: 0 mg
Mus musculus [25]
  No. of survivors: 6
Mus musculus [26]
  Initial average tumor weight: 0.81 mg
Mus musculus [27]
  Final average tumor weight: 0 mg
Mus musculus [28]
  No. of survivors: 5
Mus musculus [29]
  Initial average tumor weight: 0.6 mg
Mus musculus [30]
  No. of survivors: 6
B16 [11]
  Relative effect: 1
Mus musculus [31]
  T/C: Complete remission
B16 [13]
  Change in cell number: 75%
Mus musculus [32]
  T/C: Complete remission
Mus musculus [33]
  Final average tumor weight: 0 mg
B16 [15]
  Change in cell number: 252%
Mus musculus [34]
  T/C: Toxic
Mus musculus [35]
  Initial average tumor weight: 0.74 mg
Mus musculus [36]
  No. of survivors: 3
Mus musculus [37]
  Final average tumor weight: 0.09 mg
Mus musculus [38]
  No. of survivors: 5
